In the library only some 2% were active in any assay of this set; here they are far more common.
NR2E3 ag-1 – activates human NR2E3 receptor; actives 0.35% (n = 360,000); AID 602229; inhibition of corepressor binding, % at 3.98 µM; Q9Y5X4; CHO-S Gal4-NCOR/VP16-NR2E3 two-hybrid, luciferase;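 active = inhibition above the mean of all tested compounds plus 3 SD, cut at about 70% in these data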;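 note: higher means lower luciferase signal from less NR2E3 corepressor binding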
Target sequence (Q9Y5X4 whole entry, looked up, the tested form may be a part): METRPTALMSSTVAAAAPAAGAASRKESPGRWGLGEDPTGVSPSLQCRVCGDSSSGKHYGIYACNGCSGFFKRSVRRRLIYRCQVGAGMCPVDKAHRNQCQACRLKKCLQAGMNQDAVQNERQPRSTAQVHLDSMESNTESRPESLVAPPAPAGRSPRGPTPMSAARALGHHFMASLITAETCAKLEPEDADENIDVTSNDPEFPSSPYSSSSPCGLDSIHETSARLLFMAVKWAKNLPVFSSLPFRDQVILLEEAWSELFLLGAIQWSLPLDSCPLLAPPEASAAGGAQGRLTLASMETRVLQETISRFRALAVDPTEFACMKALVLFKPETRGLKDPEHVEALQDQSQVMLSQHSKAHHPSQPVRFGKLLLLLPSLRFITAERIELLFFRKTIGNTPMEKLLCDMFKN
LMP1 NFkB inh – reduces LMP1-driven NF-kappaB luciferase signal; LMP1-induced NF-kappaB luciferase reporter cells, luminescence; inhibition, % at 12.5 µM; actives 0.69% (n = 350,000); AID 504558; in the data active = inhibition above about 41%
TROY signal inh – TROY signaling inhibition; inhibition, % at 10 µM; Q293 LMP1-TROYcd NF-kB luciferase reporter, 4 h; actives 0.98% (n = 360,000);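 active = compounds whose plate-normalised and pattern-corrected inhibition of the luciferase reporter signal at the single screening dose is 50% or more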
HIF act – HIF pathway transcriptional activation; U2OS HRE-luciferase reporter, luminescence; normalized: DMSO 0%, desferrioxamine 100%; activation, % at 7.5 µM (by protocol); actives 0.32% (n = 300,000); AID 1910;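 active = mean activation of at least 10% of the iron chelator positive control signal, with at least half of replicates also reaching 10%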
NR2E3 ag-2 – NR2E3 (human) agonism. GST-NR2E3/biotin-RetCOR TR-FRET, 1536-well. actives 0.12% (n = 320,000). AID 2300. inhibition of corepressor binding, % at 4.78 µM. Q9Y5X4;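 active = percent inhibition above the cutoff of mean plus 3 SD of all tested compounds, set per screening campaign, cut at about 20% in these data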
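System: GST-tagged NR2E3 plus biotinylated RetCOR corepressor; Buffer or medium: pH 7.5 Tris-based buffer; Probe or stimulus: RetCOR corepressor, biotinylated, 7 nM; Doses: compound at 4.8 µM, single dose; Schedule: 5 h incubation at 4 °C; Technique: time-resolved FRET; Evaluation: percent inhibition of TR-FRET ratio; Replication: one well per compound, singlicate testing.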
Hits are given with their value; n = inactive; x = no result given.

SMILES	NR2E3 ag-1	LMP1 NFkB inh	TROY signal inh	HIF act	NR2E3 ag-2
COc1ccccc1C(=O)NC(=O)CSc1nnc(N)s1	n	42	n	x	n
CC(=O)N(O)CCCCCNC(=O)CCC(=O)N(O)CCCCCNC(=O)CCC(=O)N(O)CCCCCN	n	n	n	19.0	n
CC(C)C(N)c1csc(NC(=O)Nc2ccc(OC(F)(F)F)cc2)n1 (configuration not stated)	n	x	n	x	x
Cc1ccc(N2CCN(C(=O)C3CCCN(c4ncnc5c4nc4n5CCCCC4)C3)CC2)c(C)c1 (configuration not stated)	n	n	60.0	n	n
O=C(CSc1nnc(-c2ccccc2Cl)o1)N1CCOCC1	n	n	n	14.3	n
CN1CCN(CCNC(=O)c2ccc(CS(=O)c3ccc(Br)cc3)o2)CC1 (configuration not stated)	n	n	n	x	x
CC(=O)Nc1ccc2nc(NC(=O)COc3ccccc3C)sc2c1	n	n	n	11.7	n
COc1cc(CC(=O)OCC(=O)N2CCCCC2)cc(OC)c1OC	n	n	n	n	n
O=C(N/N=C/c1sc2ccccc2c1O)c1cccc2ccccc12	n	54	n	12	n
Cc1ccc(C)c(/C=N/n2cc(-c3ccccc3)[nH]c2=S)c1	n	n	53.0	n	n
O=C(COc1cccc(C(F)(F)F)c1)NNC(=O)c1ccc(=O)[nH]c1	n	72	n	x	x
O=C(NCCCc1ccccc1)C1CCN(S(=O)(=O)c2ccc(F)cc2)CC1	n	n	n	n	n
O=C(O)c1cccc(N/N=C/c2cccc3ccccc23)c1	n	48.1	n	n	n
COc1ccc(CCN2CC(C(=O)OCc3ccccc3Cl)CC2=O)cc1OC (configuration not stated)	n	n	n	x	x
Cn1c2c(c(=O)n(C)c1=O)C(C(F)(F)F)(C(F)(F)F)N=C(c1ccccc1Cl)N2	n	n	n	n	n
COc1cccc(C(O)c2nc(-c3ccc(F)c(Cl)c3)cs2)c1 (configuration not stated)	n	x	n	x	x
O=S1(=O)C=C(Sc2nnc(-c3ccccc3)o2)c2ccccc21	n	n	62	n	n
COC(=O)C1=C(C)N(CCc2ccc(OC)cc2)C(=O)C1	n	n	n	n	n
CCCCCC(=O)NNC(=S)NC(=O)c1cccc([N+](=O)[O-])c1	n	n	n	62	n
O=C(O)CCC(=O)N1CCN(S(=O)(=O)c2ccc3ccccc3c2)CC1	n	n	n	n	n
O=c1cc(Nc2ccc3c(c2)OCCO3)[nH]c(=O)n1-c1ccc(Cl)cc1	n	n	64	n	n
COc1nccc(C(F)(F)F)c1C(=O)NC(=O)Nc1ccccc1	n	n	n	139.6	n
CCCN(CC(=O)Nc1ccccc1OC)C(=O)CCC(=O)c1ccc(OCC)cc1	n	n	n	x	n
CC1(C)Cc2c(ccc3ccccc23)/C(=C/C(=O)N2CCCCC2)N1	n	58	n	n	n
Cc1ccc(-c2cc(C(=O)N3CCCCCC3)no2)cc1	n	n	n	12	n
SMILES	NR2E3 ag-1	LMP1 NFkB inh	TROY signal inh	HIF act	NR2E3 ag-2
Cc1ccc(N2CC(=O)Nc3c(sc4nc(C)cc(C)c34)C2=O)cc1	n	n	n	26.2	n
CC1C(=O)N(Cc2cn(CCC3OCCCO3)nn2)CCS(=O)(=O)N1Cc1ccc(-c2ccc(F)cc2)cc1 (configuration not stated)	n	n	n	x	x
Cc1c([N+](=O)[O-])cnc(Sc2ccccc2)c1[N+](=O)[O-]	n	n	63.5	n	n
C=C1CC(COc2ccc3c(C)c(Cl)c(=O)oc3c2)(c2ccccc2)OC1=O (configuration not stated)	n	n	76	x	x
OC(c1cccnc1)c1nc(-c2cccc(F)c2)cs1 (configuration not stated)	n	x	n	x	x
Cn1cccc1C(=O)NC(=O)COC(=O)c1ccc(S(C)(=O)=O)c([N+](=O)[O-])c1	n	n	n	x	x
COCCCn1nnnc1SCC(=O)Nc1nc2ccccc2s1	n	n	81.3	n	n
Cc1nn(-c2cccc(C(F)(F)F)c2)c(Cl)c1/C=N/Nc1cccc(C(=O)O)c1	n	n	n	n	n
CCN(CC)S(=O)(=O)c1ccc(N/N=C/c2ccc(O)cc2O)nc1	n	57.0	n	117.2	n
N/C(=N\OC(=O)/C=C/c1ccccc1)c1cccnc1	n	n	n	n	n
O=C(C=C=Nc1ccccc1)C(=O)N=C=Cc1ccccc1	n	n	51	n	n
COc1cccc(CN(C)S(=O)(=O)c2cccs2)c1	n	n	n	n	n
CN(C)CCNC(=O)C(=O)NCC1CCCN1S(=O)(=O)c1cccs1 (configuration not stated)	n	n	n	n	n
COc1cnn(-c2ccccc2)c(=O)c1N(C)C	n	n	54	n	n
CC1CCCC(C)N1CC(O)COCc1ccccc1 (configuration not stated)	n	n	n	n	n
O=C(NC1CC1)C1CCN(C2CCN(C(=O)CSc3ccccc3)CC2)CC1	n	n	n	n	n
O=C(Nc1cc2ccccc2oc1=O)c1ccccc1	n	54.9	65.8	n	n
COc1cccc(CNC(=O)CN2C(=O)CSc3ccc(S(=O)(=O)N4CCCCC4)cc32)c1	n	n	n	n	n
Cc1cc(C)cc(C(=O)NCCC(=O)NCc2cc(=O)n(C)c(=O)n2C)c1	n	55	n	n	n
Cn1cccc1C1CCCN1CC(=O)Nc1ccc(F)c(F)c1F (configuration not stated)	n	n	n	x	x
CCOc1ccc(CN2C(=O)c3ccccc3C2=O)cc1C(=O)NC1CC(C)(C)NC(C)(C)C1	n	71	n	x	n
CCC(C)c1ccc2oc(-c3ccc(NC(=O)Cn4cnc5c(=O)n(C)c(=O)n(C)c54)cc3)nc2c1 (configuration not stated)	n	n	63.6	10.4	n
Cc1ccc(C)c(N(CC(=O)NC2CCCC2)C(=O)CNC(=O)c2cccs2)c1	n	n	n	n	n
OCCN1CCN(CC/C=C2/c3ccccc3Sc3ccc(Cl)cc32)CC1	n	80	n	x	n
Cc1ccccc1Cn1nnc2c1C(=O)c1ccccc1C2=O	n	n	50.1	n	n
SMILES	NR2E3 ag-1	LMP1 NFkB inh	TROY signal inh	HIF act	NR2E3 ag-2
Cc1ccc(CNC(=O)c2cc3c(s2)CS(=O)(=O)C3)cc1	n	n	n	n	n
CC(=O)c1ccc(NC(=S)Nc2ccc(N3CCOCC3)cc2)cc1	n	n	51	n	n
COc1cc(COCC(O)CN2C(C)CCCC2C)cc(OC)c1OC (configuration not stated)	n	87.8	n	n	n
COc1ccc(CC2(CO)COc3ccccc3C2=O)cc1 (configuration not stated)	n	n	n	n	n
CCc1ccc(CN2CCC(C(=O)Nc3ccc(-n4nc(C)cc4C)cc3)CC2)o1	n	n	n	n	n
Oc1ccc(/C=N/Nc2ncc(Br)cn2)c(O)c1	n	n	n	18.9	n
CN(CCC#N)C(=O)COC(=O)c1ccccc1C(=O)c1ccc(Cl)c([N+](=O)[O-])c1	n	n	55.3	n	n
Cc1nc2cc(N3CCN(C)CC3)c(NC(=O)Cc3ccccc3)cc2c(=O)n1Cc1ccccc1	n	n	59.0	n	n

Screening results from PubChem BioAssay.
